# Calls of active or inactive are those of the source. The calls are words filed in the database; no cut-off is given here.
# Assays:
# [1] = tested on: Receptor-type tyrosine-protein kinase FLT3 (Homo sapiens), P36888 [D835H]; assay: Inhibition of human FLT3 D835H mutant assessed as remaining activity at 1 uM by ATP-competition binding assay relative to control
# Procedure, shortened: (§1)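 Single-point profiling at 1μM in an ATP-site-dependent competition binding assay across a panel of 395 human kinases, including mutant forms. The read-out is kinase binding signal in the presence of test agent, expressed as inhibition relative to the control signal. This screen assessed noncovalent binding interactions.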
# [2] = biological target: Mitogen-activated protein kinase kinase kinase 11 (Homo sapiens) (UniProt Q16584); assay: Inhibition of human MLK3 assessed as remaining activity at 1 uM by ATP-competition binding assay relative to control; procedure, shortened: as §1
# Chain of Mitogen-activated protein kinase kinase kinase 11 (Homo sapiens) (Q16584 whole entry, looked up): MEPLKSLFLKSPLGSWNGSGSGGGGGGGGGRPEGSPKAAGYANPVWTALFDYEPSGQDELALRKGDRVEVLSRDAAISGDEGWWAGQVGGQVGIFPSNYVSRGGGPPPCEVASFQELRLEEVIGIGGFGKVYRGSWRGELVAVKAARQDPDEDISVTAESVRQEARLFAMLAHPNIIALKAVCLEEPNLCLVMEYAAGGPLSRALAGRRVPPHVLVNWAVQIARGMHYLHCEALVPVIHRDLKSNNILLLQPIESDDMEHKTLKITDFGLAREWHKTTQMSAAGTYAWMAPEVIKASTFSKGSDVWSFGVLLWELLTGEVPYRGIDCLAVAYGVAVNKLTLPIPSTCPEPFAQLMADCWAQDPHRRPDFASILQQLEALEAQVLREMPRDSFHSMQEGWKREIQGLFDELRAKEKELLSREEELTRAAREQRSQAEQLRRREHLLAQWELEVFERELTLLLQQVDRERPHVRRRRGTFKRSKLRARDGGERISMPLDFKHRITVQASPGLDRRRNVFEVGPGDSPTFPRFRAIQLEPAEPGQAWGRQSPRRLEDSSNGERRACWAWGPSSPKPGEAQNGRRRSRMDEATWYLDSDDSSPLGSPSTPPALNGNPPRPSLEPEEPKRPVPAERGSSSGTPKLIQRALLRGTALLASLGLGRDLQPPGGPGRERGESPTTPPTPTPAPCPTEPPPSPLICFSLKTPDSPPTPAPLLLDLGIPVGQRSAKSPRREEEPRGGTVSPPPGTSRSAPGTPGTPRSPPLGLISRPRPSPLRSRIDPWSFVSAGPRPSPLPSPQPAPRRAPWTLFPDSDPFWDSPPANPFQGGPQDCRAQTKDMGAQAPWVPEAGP
# [3] = Antileukemic activity against human CLL mononuclear cells xenografted NSG mouse assessed as change in blood cells at 0.16 mg/ml preadministered with compound via drinking water and measured after 3 weeks by flow cytometry analysis relative to control; type: functional, CLL mononuclear cell
# Procedure, shortened: (§2)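 Primary CLL patient mononuclear cells (1 × 10^8 per mouse) engrafted into NSG mice on day 0 after busulfan priming on day −1. Vehicle or drug was given in drinking water from day −1. Mice were killed 3 weeks after engraftment; spleens homogenized, filtered and RBC-lysed; whole blood collected. Six patients, 2–5 mice per patient; paired t-test per patient.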
# [4] = biological target: 5'-AMP-activated protein kinase catalytic subunit alpha-2 (Homo sapiens) (UniProt P54646); assay: Inhibition of human AMPK-alpha2 assessed as remaining activity at 1 uM by ATP-competition binding assay relative to control
# Chain of 5'-AMP-activated protein kinase catalytic subunit alpha-2 (Homo sapiens) (P54646 whole entry, looked up): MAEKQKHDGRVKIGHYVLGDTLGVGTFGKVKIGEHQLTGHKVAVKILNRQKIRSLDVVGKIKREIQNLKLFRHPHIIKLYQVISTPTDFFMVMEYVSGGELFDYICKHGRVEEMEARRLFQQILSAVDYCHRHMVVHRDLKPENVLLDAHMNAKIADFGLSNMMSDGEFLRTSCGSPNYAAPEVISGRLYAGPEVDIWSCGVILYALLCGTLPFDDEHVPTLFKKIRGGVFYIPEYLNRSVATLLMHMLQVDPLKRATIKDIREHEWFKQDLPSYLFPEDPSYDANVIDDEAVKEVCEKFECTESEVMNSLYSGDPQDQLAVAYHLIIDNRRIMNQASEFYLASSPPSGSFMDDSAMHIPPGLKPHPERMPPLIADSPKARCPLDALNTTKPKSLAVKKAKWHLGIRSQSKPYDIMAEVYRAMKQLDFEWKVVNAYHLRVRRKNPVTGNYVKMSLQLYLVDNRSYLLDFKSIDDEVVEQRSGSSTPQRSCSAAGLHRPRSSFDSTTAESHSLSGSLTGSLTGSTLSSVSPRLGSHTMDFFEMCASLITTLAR
# Procedure, shortened: (§3)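 KINOMEscan ATP-site-dependent competition binding panel of 395 human kinases, with compound tested at 1 μM. Binding is reported as remaining signal relative to control.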
# [5] = biological target: Leukocyte tyrosine kinase receptor (Homo sapiens) (UniProt P29376); assay: Inhibition of human LTK assessed as remaining activity at 1 uM by ATP-competition binding assay relative to control; procedure, shortened: as §1
# [6] = biological target: Serine/threonine-protein kinase MARK2 (Homo sapiens) (UniProt Q7KZI7); assay: Inhibition of human MARK2 assessed as remaining activity at 1 uM by ATP-competition binding assay relative to control; procedure, shortened: as §1
# Chain of Serine/threonine-protein kinase MARK2 (Homo sapiens) (Q7KZI7 whole entry): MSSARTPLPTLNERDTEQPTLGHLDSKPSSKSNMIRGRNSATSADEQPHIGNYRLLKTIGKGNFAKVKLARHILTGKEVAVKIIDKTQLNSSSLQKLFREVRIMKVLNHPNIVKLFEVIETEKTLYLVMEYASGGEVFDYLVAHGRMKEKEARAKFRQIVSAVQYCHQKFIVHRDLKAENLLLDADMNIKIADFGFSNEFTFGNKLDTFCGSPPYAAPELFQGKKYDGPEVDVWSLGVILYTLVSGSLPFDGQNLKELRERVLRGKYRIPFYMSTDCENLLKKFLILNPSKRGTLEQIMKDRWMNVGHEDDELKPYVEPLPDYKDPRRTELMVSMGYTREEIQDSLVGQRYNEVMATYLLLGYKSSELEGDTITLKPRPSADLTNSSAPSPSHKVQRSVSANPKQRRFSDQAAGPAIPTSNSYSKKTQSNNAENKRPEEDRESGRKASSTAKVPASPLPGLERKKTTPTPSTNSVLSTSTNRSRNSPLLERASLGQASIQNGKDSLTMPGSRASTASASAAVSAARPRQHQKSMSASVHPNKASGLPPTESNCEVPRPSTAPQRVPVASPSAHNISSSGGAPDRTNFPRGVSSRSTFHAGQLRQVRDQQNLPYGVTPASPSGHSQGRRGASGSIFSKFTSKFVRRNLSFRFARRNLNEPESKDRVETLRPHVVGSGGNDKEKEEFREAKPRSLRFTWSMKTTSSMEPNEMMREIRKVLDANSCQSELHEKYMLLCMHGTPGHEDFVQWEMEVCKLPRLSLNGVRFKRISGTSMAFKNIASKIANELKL
# [7] = biological target: Death-associated protein kinase 2 (Homo sapiens) (UniProt Q9UIK4); assay: Inhibition of human DAPK2 assessed as remaining activity at 1 uM by ATP-competition binding assay relative to control; procedure, shortened: as §3
# [8] = biological target: Activated CDC42 kinase 1 (Homo sapiens) (UniProt Q07912); assay: Inhibition of human TNK2 assessed as remaining activity at 1 uM by ATP-competition binding assay relative to control
# Procedure, shortened: (§4)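 Single-concentration (1 μM) screen in an ATP-site-dependent competition binding assay (KINOMEscan, outsourced) covering 395 human kinases, mutants included. Non-covalent binding was read as the remaining signal relative to the control signal.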
# [9] = biological target: Tyrosine-protein kinase JAK1 (Homo sapiens) (UniProt P23458); assay: Inhibition of human JAK1 JH2 domain assessed as remaining activity at 1 uM by ATP-competition binding assay relative to control; procedure, shortened: as §1
# [10] = biological target: Tyrosine-protein kinase Blk (Homo sapiens) (UniProt P51451); assay: Inhibition of human BLK assessed as remaining activity at 1 uM by ATP-competition binding assay relative to control; procedure, shortened: as §3
# [11] = biological target: Casein kinase I isoform alpha-like (Homo sapiens) (UniProt Q8N752); assay: Inhibition of human CSNK1A1L assessed as remaining activity at 1 uM by ATP-competition binding assay relative to control; procedure, shortened: as §3
# Chain of Casein kinase I isoform alpha-like (Homo sapiens) (Q8N752 whole entry, canonical isoform): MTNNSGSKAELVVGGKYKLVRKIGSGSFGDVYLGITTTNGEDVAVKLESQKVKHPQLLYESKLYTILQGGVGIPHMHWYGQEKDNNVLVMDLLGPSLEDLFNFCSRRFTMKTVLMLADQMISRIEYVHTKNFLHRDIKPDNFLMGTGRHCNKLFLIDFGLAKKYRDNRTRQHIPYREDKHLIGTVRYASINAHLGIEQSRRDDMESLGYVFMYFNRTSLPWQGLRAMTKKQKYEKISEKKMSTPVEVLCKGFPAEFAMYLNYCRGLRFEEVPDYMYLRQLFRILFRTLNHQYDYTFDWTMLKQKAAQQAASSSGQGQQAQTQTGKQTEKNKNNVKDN
# [12] = biological target: Serine/threonine-protein kinase LATS1 (Homo sapiens) (UniProt O95835); assay: Inhibition of human LATS1 assessed as remaining activity at 1 uM by ATP-competition binding assay relative to control; procedure, shortened: as §1
# CLL mononuclear cell [13] = assay: Antileukemic activity against human CLL mononuclear cells xenografted NSG mouse assessed as reduction in splenic tumor burden at 0.3 mg/ml preadministered with compound via drinking water and measured after 3 weeks by flow cytometry analysis; type: functional, cell-based; procedure, shortened: as §2
# [14] = biological target: Serine/threonine-protein kinase B-raf (Homo sapiens) (UniProt P15056); assay: Inhibition of human BRAF assessed as remaining activity at 1 uM by ATP-competition binding assay relative to control; procedure, shortened: as §3
# [15] = biological target: Calcium/calmodulin-dependent protein kinase kinase 2 (Homo sapiens) (UniProt Q96RR4); assay: Inhibition of human CAMKK2 assessed as remaining activity at 1 uM by ATP-competition binding assay relative to control; procedure, shortened: as §3
# [16] = biological target: Tyrosine-protein kinase BTK (Homo sapiens) (UniProt Q06187); details: dose < 100.0 nM
# Chain of Tyrosine-protein kinase BTK (Homo sapiens) (Q06187 whole entry): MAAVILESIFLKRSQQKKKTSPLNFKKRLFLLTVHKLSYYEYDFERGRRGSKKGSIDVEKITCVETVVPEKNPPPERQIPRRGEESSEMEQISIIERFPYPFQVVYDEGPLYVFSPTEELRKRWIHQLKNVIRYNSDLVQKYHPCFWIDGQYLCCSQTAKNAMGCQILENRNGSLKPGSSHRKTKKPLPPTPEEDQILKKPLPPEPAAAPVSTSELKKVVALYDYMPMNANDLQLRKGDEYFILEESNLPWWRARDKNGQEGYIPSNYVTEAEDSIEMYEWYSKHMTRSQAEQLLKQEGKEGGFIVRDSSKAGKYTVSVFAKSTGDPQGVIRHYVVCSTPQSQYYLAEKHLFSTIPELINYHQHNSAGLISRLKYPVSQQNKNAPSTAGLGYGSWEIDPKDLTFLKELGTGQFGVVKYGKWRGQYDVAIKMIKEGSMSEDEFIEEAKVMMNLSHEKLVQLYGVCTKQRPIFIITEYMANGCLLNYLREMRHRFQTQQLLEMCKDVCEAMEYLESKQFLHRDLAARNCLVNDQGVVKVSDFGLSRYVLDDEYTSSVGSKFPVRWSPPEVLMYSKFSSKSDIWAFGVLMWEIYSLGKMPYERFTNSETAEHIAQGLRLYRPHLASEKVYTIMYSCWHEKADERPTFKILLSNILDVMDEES
# [17] = biological target: Serine/threonine-protein kinase 35 (Homo sapiens) (UniProt Q8TDR2); assay: Inhibition of human STK35 assessed as remaining activity at 1 uM by ATP-competition binding assay relative to control; procedure, shortened: as §4
# [18] = biological target: Proto-oncogene tyrosine-protein kinase Src (Homo sapiens) (UniProt P12931); assay: Inhibition of human SRC assessed as remaining activity at 1 uM by ATP-competition binding assay relative to control; procedure, shortened: as §4
# [19] = biological target: Casein kinase I isoform gamma-1 (Homo sapiens) (UniProt Q9HCP0); assay: Inhibition of human CSNK1G1 assessed as remaining activity at 1 uM by ATP-competition binding assay relative to control; procedure, shortened: as §3
# [20] = biological target: Activin receptor type-1-like (Homo sapiens) (UniProt P37023); assay: Inhibition of human ACVRL1 assessed as remaining activity at 1 uM by ATP-competition binding assay relative to control; procedure, shortened: as §3
# [21] = biological target: Receptor tyrosine-protein kinase erbB-2 (Homo sapiens) (UniProt P04626); assay: Inhibition of human ERBB2 assessed as remaining activity at 1 uM by ATP-competition binding assay relative to control; procedure, shortened: as §1
# [22] = biological target: Serine/threonine-protein kinase Nek7 (Homo sapiens) (UniProt Q8TDX7); assay: Inhibition of human NEK7 assessed as remaining activity at 1 uM by ATP-competition binding assay relative to control; procedure, shortened: as §1
# Chain of Serine/threonine-protein kinase Nek7 (Homo sapiens) (Q8TDX7 whole entry, looked up): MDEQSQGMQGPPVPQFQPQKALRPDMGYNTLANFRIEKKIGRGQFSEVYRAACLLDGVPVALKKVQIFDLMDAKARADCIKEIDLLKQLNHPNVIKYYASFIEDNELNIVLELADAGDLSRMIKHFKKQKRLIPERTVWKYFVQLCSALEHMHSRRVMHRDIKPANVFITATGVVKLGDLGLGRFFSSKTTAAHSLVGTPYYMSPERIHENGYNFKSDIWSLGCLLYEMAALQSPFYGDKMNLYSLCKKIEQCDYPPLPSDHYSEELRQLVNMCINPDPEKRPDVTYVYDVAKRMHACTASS
# [23] = biological target: cGMP-dependent protein kinase 1 (Homo sapiens) (UniProt Q13976); assay: Inhibition of human PRKG1 assessed as remaining activity at 1 uM by ATP-competition binding assay relative to control; procedure, shortened: as §4
# CLL mononuclear cell [24] = assay: Antileukemic activity against human CLL mononuclear cells xenografted NSG mouse assessed as reduction in ki67 cells at 0.3 mg/ml preadministered with compound via drinking water and measured after 3 weeks by flow cytometry analysis; type: functional, cell-based; procedure, shortened: as §2
# [25] = Antileukemic activity against human CLL mononuclear cells xenografted NSG mouse assessed as inhibition in cell proliferation measuring by Ki67 expression level at 0.3 to 0.16 mg/ml preadministered with compound via drinking water and measured after 3 weeks by flow cytometry analysis relative to control; type: functional; details: dose 0.3-0.16 mg/ml, at 0.16 to 0.3 mg/mL; procedure, shortened: as §2
# [26] = biological target: Tyrosine-protein kinase receptor Tie-1 (Homo sapiens) (UniProt P35590); assay: Inhibition of human TIE1 assessed as remaining activity at 1 uM by ATP-competition binding assay relative to control; procedure, shortened: as §4
# Chain of Tyrosine-protein kinase receptor Tie-1 (Homo sapiens) (P35590 whole entry): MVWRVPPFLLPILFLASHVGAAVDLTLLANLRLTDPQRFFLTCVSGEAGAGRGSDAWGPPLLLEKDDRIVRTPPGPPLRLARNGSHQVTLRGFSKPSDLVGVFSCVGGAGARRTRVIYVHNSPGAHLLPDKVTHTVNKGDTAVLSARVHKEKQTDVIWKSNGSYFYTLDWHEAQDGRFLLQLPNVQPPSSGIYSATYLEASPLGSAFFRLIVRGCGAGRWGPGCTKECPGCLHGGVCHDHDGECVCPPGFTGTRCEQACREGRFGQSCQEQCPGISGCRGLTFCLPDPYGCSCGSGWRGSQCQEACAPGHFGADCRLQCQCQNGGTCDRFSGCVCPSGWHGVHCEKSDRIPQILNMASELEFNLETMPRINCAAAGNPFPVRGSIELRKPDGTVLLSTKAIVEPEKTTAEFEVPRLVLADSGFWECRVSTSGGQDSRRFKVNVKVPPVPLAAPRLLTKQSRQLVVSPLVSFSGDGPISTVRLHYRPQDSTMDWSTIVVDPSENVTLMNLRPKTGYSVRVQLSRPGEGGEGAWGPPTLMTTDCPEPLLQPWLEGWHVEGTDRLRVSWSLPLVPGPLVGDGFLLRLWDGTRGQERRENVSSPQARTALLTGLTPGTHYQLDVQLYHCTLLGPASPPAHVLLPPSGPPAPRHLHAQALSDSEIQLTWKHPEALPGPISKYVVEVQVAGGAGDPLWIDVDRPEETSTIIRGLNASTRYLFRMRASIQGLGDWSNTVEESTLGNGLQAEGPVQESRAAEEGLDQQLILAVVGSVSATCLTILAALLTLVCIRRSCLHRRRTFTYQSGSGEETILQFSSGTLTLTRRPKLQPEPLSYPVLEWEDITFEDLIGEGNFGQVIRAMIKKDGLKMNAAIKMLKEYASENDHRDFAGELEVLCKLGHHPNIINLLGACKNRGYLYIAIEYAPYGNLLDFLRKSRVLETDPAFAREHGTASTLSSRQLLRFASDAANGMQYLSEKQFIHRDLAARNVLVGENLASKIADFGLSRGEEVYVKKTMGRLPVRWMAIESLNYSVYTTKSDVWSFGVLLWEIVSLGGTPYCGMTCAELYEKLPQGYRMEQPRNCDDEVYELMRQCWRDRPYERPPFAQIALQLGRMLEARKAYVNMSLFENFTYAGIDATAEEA
# [27] = biological target: Mitogen-activated protein kinase 13 (Homo sapiens) (UniProt O15264); assay: Inhibition of human P38delta assessed as remaining activity at 1 uM by ATP-competition binding assay relative to control; procedure, shortened: as §1
# [28] = biological target: Casein kinase I isoform epsilon (Homo sapiens) (UniProt P49674); assay: Inhibition of human CSNK1E assessed as remaining activity at 1 uM by ATP-competition binding assay relative to control; procedure, shortened: as §3
# Chain of Casein kinase I isoform epsilon (Homo sapiens) (P49674 whole entry, looked up, canonical isoform): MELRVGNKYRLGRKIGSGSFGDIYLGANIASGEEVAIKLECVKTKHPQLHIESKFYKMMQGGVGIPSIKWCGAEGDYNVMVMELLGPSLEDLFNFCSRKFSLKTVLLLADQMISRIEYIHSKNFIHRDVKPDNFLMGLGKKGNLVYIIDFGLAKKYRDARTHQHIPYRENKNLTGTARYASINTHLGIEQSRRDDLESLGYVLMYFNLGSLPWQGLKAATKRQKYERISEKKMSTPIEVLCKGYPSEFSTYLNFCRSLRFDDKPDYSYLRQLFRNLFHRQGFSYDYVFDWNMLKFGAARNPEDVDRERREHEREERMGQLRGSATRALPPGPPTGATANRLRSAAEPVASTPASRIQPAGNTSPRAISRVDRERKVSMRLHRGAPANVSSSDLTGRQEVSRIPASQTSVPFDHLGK
structure (smiles),measurement,setting,value
CC#CC(=O)N1CCC[C@H]1c1nc(-c2ccc(C(=O)Nc3ccccn3)cc2)c2c(N)nccn12 [ACALABRUTINIB],Activity,[1],86%
same,Activity,[2],94%
same,Activity,[3],76%
same,Activity,[4],84%
same,Activity,[5],86%
same,Activity,[6],59%
same,Activity,[7],80%
same,Activity,[8],93%
same,Activity,[9],71%
same,Activity,[10],61%
same,Activity,[11],92%
same,Activity,[12],93%
same,Activity,CLL mononuclear cell [13],Active
same,Activity,[14],64%
same,Activity,[15],93%
same,inhibition,[16],Active
same,Activity,[17],100%
same,Activity,[18],78%
same,Activity,[19],78%
same,Activity,[20],76%
same,Activity,[21],2.1%
same,Activity,[22],80%
same,Activity,[23],70%
same,Activity,CLL mononuclear cell [24],Active
same,inhibition (INH),[25],50%
same,Activity,[26],89%
same,Activity,[27],57%
same,Activity,[28],90%
